Data published in PMC3254253 (Bioorganic & Medicinal Chemistry, 2011).

How the values were obtained:
CYP7A1 mRNA = test: Expression of CYP7A1 mRNA; assay type: cell-based; conditions: HepG2 cells, 50 μM, 6 h, DMEM with 10% FCS; fold of control (0.1% DMSO)
Outline: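 HepG2 cells were grown in DMEM with 10% FBS, 1% glutamine, penicillin/streptomycin and amphotericin B. They were then exposed in the same medium to test compound or positive control at 50 μM (DMSO 0.1% final) for 6 h. Total RNA (900 ng) was reverse-transcribed with oligo d(T)16 primers. SYBR Green qPCR measured CYP7A1, normalised to β2-microglobulin.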

full length murine FXR = molecular target: T1, full length murine FXR (Mus musculus, UniProt Q60641); test: FXR reporter gene; assay type: cell-based; conditions: HEK293 cells, increasing concentrations (0–100 μM)
T1 sequence (Q60641 1-488): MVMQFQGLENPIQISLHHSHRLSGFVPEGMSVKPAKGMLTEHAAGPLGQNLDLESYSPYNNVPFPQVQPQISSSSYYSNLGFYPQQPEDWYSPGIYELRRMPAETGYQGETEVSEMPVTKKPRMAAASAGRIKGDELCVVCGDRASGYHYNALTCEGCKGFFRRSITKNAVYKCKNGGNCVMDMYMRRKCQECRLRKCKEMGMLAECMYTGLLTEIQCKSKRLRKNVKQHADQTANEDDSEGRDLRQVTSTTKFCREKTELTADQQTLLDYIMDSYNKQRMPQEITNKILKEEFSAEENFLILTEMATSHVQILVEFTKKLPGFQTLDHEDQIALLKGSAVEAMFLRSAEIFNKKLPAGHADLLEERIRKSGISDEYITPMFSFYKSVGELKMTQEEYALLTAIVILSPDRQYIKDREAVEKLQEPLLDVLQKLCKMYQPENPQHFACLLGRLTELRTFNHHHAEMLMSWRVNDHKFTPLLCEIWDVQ
T1 sequence (P28700 1-467 partner): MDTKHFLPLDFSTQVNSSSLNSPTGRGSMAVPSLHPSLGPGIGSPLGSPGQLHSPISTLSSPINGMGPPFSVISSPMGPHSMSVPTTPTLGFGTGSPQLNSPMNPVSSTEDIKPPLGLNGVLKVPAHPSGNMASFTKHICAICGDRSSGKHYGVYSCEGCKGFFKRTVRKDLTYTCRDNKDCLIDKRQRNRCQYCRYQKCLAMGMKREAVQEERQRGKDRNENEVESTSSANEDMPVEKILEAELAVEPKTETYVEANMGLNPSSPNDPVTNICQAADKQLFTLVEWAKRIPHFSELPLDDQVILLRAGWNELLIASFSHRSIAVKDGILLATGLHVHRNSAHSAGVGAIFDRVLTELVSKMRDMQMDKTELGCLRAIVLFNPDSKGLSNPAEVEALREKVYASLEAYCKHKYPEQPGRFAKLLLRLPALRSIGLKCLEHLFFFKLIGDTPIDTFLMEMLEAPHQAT

Row | SMILES | levels of CYP7A1 mRNA (CYP7A1 mRNA) | FXR agonism in reporter assay (result in words) (full length murine FXR)
1 | COc1ccc(N2CCN(C[C@H](O)COc3cc4c(c5c3CCCC5)CCCC4)CC2)cc1 [Compound 19] | significantly decreased | dose–dependent FXR-agonism
2 | CCCCc1ccc([C@@H](CC(=O)c2ccccc2)c2ccccc2)cc1 [Compound 20] | significantly decreased | dose–dependent FXR-agonism
